# Measured values as given in ChEMBL document CHEMBL4145680, “Tau-Centric Multitarget Approach for Alzheimer's Disease: Development of First-in-Class Dual Glycogen Synthase Kinase 3β and Tau-Aggregation Inhibitors” (J Med Chem, 2018).
# pIC50: −log10 of the molar value. Active and inactive are the calls of the source.
# How the values were obtained:
# [1] = biological target: T1, Glycogen synthase kinase-3 beta (Homo sapiens, UniProt P49841); experiment: Inhibition of GSK3beta (unknown origin) using GS-2 peptide substrate incubated for 30 mins by kinase-Glo luminescent assay
# Method in brief: (§1)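 Human recombinant GSK-3β, 20 ng, in 50 mM HEPES pH 7.5 with 1 mM EDTA, 1 mM EGTA and Mg acetate. Incubated 30 min at 30 °C, then Kinase-Glo luminescence read after 10 min. Activity scaled between no-inhibitor and full-inhibition reference controls.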
# Target sequence in this assay (P49841 whole entry): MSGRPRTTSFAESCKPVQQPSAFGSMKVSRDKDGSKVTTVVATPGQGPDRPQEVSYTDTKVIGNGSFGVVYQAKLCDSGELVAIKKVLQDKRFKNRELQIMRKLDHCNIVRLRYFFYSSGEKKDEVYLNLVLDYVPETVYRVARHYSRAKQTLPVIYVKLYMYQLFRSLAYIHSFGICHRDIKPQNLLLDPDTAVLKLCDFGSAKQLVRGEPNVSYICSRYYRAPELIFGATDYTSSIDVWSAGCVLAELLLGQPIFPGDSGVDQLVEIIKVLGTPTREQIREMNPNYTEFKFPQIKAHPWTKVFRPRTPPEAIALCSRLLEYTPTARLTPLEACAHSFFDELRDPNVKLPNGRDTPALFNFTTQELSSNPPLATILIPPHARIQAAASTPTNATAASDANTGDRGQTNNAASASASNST
# [2] = biological target: T1, Glycogen synthase kinase-3 beta; experiment: Inhibition of GSK3beta (unknown origin) at 10 uM using GS-2 peptide substrate incubated for 30 mins by kinase-Glo luminescent assay
# Method in brief: as §1, with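 “acetate. Substrate prephosphorylated GS-2 peptide 25 µM with 1 µM ATP; DMSO ≤1%.” for “acetate.”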
# Target sequence in this assay (P49841 whole entry, looked up): as the sequence (P49841 whole entry) above
# [3] = Permeability in pH 7.4 PBS incubated for 2.5 hrs by PAMPA-BBB assay; format: ADME; conditions: read-out: permeability
# Method in brief: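 PAMPA-BBB: donor filter coated with porcine brain lipid in dodecane (20 mg/mL). Compounds in PBS pH 7.4/EtOH 70:30, acceptor filled with the same. Sandwich incubated 2.5 h at 25 °C, then donor and acceptor concentrations measured by UV at 3–5 wavelengths, 3 wells, two runs. Ten reference drugs included for validation.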
# [4] = biological target: Casein kinase I isoform epsilon (Homo sapiens) (UniProt P49674); experiment: Inhibition of human recombinant CK1epsilon at 10 uM incubated for 60 mins by Kinase-Glo assay
# Sequence of Casein kinase I isoform epsilon (Homo sapiens) (P49674 whole entry, looked up, canonical isoform): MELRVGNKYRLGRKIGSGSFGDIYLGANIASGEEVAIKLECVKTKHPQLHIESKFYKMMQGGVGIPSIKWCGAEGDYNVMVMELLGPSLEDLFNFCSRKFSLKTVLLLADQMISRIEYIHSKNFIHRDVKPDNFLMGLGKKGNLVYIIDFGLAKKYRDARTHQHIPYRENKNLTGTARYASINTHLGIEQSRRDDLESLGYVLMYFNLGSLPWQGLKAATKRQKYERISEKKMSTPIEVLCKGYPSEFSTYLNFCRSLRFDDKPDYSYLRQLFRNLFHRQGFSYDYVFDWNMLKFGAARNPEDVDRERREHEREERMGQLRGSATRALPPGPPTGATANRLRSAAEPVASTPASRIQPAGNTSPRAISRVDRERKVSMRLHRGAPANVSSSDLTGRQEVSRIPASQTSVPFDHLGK
# Method in brief: (§2)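 Human recombinant CK1δ or CK1ε, 16 ng, in 50 mM HEPES pH 7.5 with 10 mM MgCl2, 1 mM EGTA and Brij-35. Substrate 0.1% casein with 4 µM ATP; compound diluted to 10 µM before addition, DMSO ≤1%. Incubated 60 min at 30 °C, then Kinase-Glo luminescence read. Inhibition relative to no-inhibitor activity; mean of two experiments.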
# [5] = Inhibition of AcPHF6 peptide aggregation in pH 7.4 phosphate buffer at 20 uM by CD Spectroscopy
# [6] = Inhibition of AcPHF6 peptide aggregation in pH 7.4 phosphate buffer at 10 uM by atomic force microscopy
# Method in brief: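 AcPHF6 500 µM in water diluted to 50 µM in 50 mM phosphate pH 7.4, ±10 µM compound, no ThT. Incubated 80 min at 25 °C with 10 s shaking at 400 rpm each minute. Ultrafiltered (30 kDa cut-off), buffer exchanged to water, and the retained high-MW fraction adsorbed on mica. Imaged by PeakForce tapping-mode AFM.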
# [7] = biological target: T1, Glycogen synthase kinase-3 beta; experiment: Inhibition of okadaic acid-induced GSK-3beta-mediated tau hyperphosphorylation in human SH-SY5Y cells assessed as increase in cell viability pre-incubated for 1 hr before okadaic acid stimulation for 24 hrs by MTT assay; format: cell-based
# Method in brief: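 SH-SY5Y cells grown in DMEM with 10% FBS, seeded at 60000 per well and used 48 h later. Compound given 1 h before 30nM okadaic acid, then 24 h incubation. Viability by MTT, 0.5mg/mL for at least 4 h, formazan dissolved in DMSO, absorbance at 595 nm. Expressed relative to control (=100); n=6 from three independent experiments.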
# Target sequence in this assay (P49841 whole entry, looked up): as the sequence (P49841 whole entry) above
# [8] = Hepatotoxicity in human HepG2 cells assessed as reduction in cell viability at 5 to 50 uM incubated for 24 hrs by MTT assay; format: toxicity, cell-based; conditions: hepg2, 24 h
# Method in brief: (§3)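 HepG2 cells grown in DMEM with 10% FBS at 37 °C, 5% CO2, seeded at 0.5 × 10^5 cells/well and left 24 h. Exposed in serum-free DMEM for 24 h (concentrations listed as 0, 10, 25, 50 µM; elsewhere 0, 5, 25, 50 µM). MTT 0.1 mg/mL for 10 min at 37 °C in the dark. Formazan dissolved in Tris/Triton X-100, A570. Mean ± SE of ≥3 experiments in triplicate; reported as % of control.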
# [9] = biological target: T1, Glycogen synthase kinase-3 beta; experiment: Inhibition of GSK3beta (unknown origin) pre-incubated for 30 mins followed by ULight-GS (Ser641/pSer657) peptide substrate addition and measured after 1 hr by TR-FRET assay
# Target sequence in this assay (P49841 whole entry): as above
# [10] = tested on: Cerebellar granule neurone; experiment: Neurotoxicity in rat primary cerebellar granule neurons assessed as reduction in cell viability at 50 uM incubated for 24 hrs by MTT assay; format: toxicity
# Method in brief: (§4)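 Cerebellar granule neurons from 7-day-old rat pups, plated on poly-L-lysine at 3 × 10^5 cells/well in BME with FBS and 25 mM KCl. Cytosine arabinoside 10 µM added at 16 h. At 7 days in vitro, switched to serum-free BME with 25 mM KCl and treated 24 h at 0, 5, 25 or 50 µM. MTT 0.1 mg/mL for 20 min at 37 °C, A570. Mean ± SE of ≥3 experiments in triplicate, as % of control.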
# [11] = biological target: Casein kinase I isoform delta (Homo sapiens) (UniProt P48730); experiment: Inhibition of human recombinant CK1delta at 10 uM incubated for 60 mins by Kinase-Glo assay; method in brief: as §2
# Sequence of Casein kinase I isoform delta (Homo sapiens) (P48730 whole entry, looked up, canonical isoform): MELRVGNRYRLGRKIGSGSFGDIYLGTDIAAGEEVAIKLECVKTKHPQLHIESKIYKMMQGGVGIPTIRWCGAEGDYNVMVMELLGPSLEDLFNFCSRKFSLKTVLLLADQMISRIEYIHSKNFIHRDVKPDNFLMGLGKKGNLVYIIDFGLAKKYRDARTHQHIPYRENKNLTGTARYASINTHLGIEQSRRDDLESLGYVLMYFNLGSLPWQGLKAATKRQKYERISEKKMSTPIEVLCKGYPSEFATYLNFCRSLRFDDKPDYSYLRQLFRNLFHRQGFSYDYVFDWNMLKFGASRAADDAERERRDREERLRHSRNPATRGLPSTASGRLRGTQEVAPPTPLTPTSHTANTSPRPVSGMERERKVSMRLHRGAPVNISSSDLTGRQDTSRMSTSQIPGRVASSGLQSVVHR
# [12] = biological target: T1, Glycogen synthase kinase-3 beta; experiment: Competitive inhibition of GSK3beta (unknown origin) at 10 uM using fixed level of GS-2 peptide substrate and varying ATP levels incubated for 30 mins by kinase-Glo luminescent assay
# Method in brief: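 Human recombinant GSK-3β, 20 ng per reaction, in HEPES pH 7.5 buffer with EDTA, EGTA and Mg acetate. GS-2 prephosphorylated peptide held at 25 µM; ATP varied from 1 to 50 µM along with inhibitor level. 30 min at 30 °C, then Kinase-Glo luminescence read after 10 min. Lineweaver–Burk double-reciprocal analysis; means of two experiments, each run in triplicate.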
# Target sequence in this assay (P49841 whole entry, looked up): as the sequence (P49841 whole entry) above
# [13] = biological target: CDC7/DBF4 (Cell division cycle 7-related protein kinase/Activator of S phase kinase) (Homo sapiens) (UniProt Q9UBU7+O00311); experiment: Inhibition of CDC7/Dbf4 (unknown origin) at 10 uM incubated for 60 mins by Kinase-Glo assay; format: protein-complex assay; conditions: in the assay text read “ADP-Glo assay” for “Kinase-Glo assay”
# Sequence of CDC7/DBF4 (Cell division cycle 7-related protein kinase/Activator of S phase kinase) (Homo sapiens) (O00311 whole entry, looked up): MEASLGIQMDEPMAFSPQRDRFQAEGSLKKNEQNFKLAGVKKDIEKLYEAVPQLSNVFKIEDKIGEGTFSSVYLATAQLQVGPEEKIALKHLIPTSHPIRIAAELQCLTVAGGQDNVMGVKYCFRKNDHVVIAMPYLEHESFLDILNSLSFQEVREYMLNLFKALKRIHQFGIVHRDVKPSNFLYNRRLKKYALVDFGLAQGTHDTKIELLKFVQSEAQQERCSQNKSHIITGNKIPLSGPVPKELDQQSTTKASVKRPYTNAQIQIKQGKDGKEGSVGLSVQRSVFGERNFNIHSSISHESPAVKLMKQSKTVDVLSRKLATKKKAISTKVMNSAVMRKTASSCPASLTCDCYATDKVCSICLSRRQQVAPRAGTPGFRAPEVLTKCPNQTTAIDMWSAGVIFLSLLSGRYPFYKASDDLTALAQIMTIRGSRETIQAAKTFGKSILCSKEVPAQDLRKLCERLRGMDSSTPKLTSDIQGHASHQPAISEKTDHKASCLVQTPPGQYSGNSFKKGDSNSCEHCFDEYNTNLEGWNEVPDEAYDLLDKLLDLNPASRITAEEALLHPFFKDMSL
# Sequence of CDC7/DBF4 (Cell division cycle 7-related protein kinase/Activator of S phase kinase) (Homo sapiens) (Q9UBU7 whole entry, looked up): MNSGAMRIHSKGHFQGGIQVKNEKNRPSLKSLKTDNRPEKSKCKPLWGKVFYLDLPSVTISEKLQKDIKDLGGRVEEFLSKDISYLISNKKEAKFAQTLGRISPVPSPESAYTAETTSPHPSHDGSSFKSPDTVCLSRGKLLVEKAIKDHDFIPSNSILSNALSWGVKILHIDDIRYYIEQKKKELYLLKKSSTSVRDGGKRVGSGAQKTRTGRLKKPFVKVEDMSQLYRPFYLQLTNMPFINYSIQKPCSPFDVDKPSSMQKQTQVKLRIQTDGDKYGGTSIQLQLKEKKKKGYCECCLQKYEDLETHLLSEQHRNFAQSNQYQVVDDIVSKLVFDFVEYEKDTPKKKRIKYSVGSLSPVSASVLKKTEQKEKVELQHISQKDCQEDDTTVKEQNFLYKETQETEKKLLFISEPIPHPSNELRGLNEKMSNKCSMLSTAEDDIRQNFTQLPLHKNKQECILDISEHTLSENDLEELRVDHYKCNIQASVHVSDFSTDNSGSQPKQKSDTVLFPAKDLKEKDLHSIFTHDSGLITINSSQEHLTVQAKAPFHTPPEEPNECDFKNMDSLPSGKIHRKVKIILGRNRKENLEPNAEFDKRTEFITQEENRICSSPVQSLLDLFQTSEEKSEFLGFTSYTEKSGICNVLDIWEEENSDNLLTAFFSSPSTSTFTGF
# Method in brief: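 CDC7/DBF4 enzyme, 25 ng/well, with 10 µM ATP (final) and PDKtide substrate. Incubated 60 min at room temperature. ADP-Glo reagent added for 40 min, then detection reagent for 30 min, and luminescence read. Inhibition calculated relative to the no-inhibitor maximum.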
# [14] = tested on: Cerebellar granule neurone; experiment: Neurotoxicity in rat primary cerebellar granule neurons assessed as reduction in cell viability at 5 to 25 uM incubated for 24 hrs by MTT assay; format: toxicity; method in brief: as §4
# [15] = biological target: T1, Glycogen synthase kinase-3 beta; experiment: Inhibition of GSK3beta (unknown origin) at 10 uM
# Method in brief: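 Human recombinant GSK-3β (20 ng) with 25 µM GS-2 prephosphorylated peptide and 1 µM ATP in 50 mM HEPES pH 7.5, 1 mM EDTA, 1 mM EGTA, Mg acetate. DMSO at most 1%. 30 min at 30 °C; reaction stopped with Kinase-Glo, luminescence read after 10 min. Activity scaled between no inhibitor and full inhibition by a reference inhibitor.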
# Target sequence in this assay (P49841 whole entry, looked up): as the sequence (P49841 whole entry) above
# [16] = tested on: Cerebellar granule neurone; experiment: Neurotoxicity in rat primary cerebellar granule neurons assessed as reduction in cell viability at 5 uM incubated for 24 hrs by MTT assay; format: toxicity; method in brief: as §4
# [17] = Hepatotoxicity in human HepG2 cells assessed as reduction in cell viability incubated for 24 hrs by MTT assay; format: toxicity, cell-based; conditions: hepg2, 24 h; method in brief: as §3
pIC50 [1],inhibition [2],Structure (SMILES),other results
< 5.00,< 50%,O=C1NC(=O)/C(=C/c2ccccc2OCc2ccccc2)S1,
5.21,> 50%,O=C1NC(=O)/C(=C/c2cc3ccccc3nc2Cl)S1,
< 5.00,< 50%,O=C1NC(=O)/C(=C/c2ccc(F)cc2)S1,
< 5.00,< 50%,O=C1NC(=O)/C(=C/c2ccccc2F)S1,
< 5.00,< 50%,O=C1NC(=O)/C(=C/c2cc3ccccc3o2)S1,
5.05,> 50%,O=C1NC(=O)/C(=C/c2ccc(O)cc2)S1,
5.31,> 50%,O=C1NC(=O)/C(=C/c2c[nH]c3ccccc23)S1,Papp at 2.5 h [3]: > 3.07 ×10⁻⁶ cm/s; inhibition [4]: inactive; inhibition [5]: Active; inhibition [6]: Active; inhibition [7]: Active; Activity [8]: Non-Toxic; pIC50 [9]: 4.68; Activity [10]: Toxic; inhibition [11]: inactive; inhibition [12]: Active; inhibition [13]: inactive; Activity [14]: Non-Toxic; inhibition [15]: 95%
< 5.00,< 50%,O=C1NC(=O)/C(=C/c2cccc(O)c2)S1,
5.13,> 50%,O=C1NC(=O)/C(=C/c2cc3ccccc3s2)S1,Papp at 2.5 h [3]: > 3.07 ×10⁻⁶ cm/s; Activity [8]: Non-Toxic; Activity [16]: Toxic
5.15,> 50%,O=C1NC(=O)/C(=C/c2ccc3c(c2)OCCO3)S1,
5.10,> 50%,O=C1NC(=O)/C(=C/c2cccs2)S1,
< 5.00,< 50%,O=C1NC(=O)/C(=C/c2ccccc2O)S1,
5.15,> 50%,COc1ccc(/C=C2\SC(=O)NC2=O)c(O)c1,
< 5.00,< 50%,COc1ccc2[nH]cc(/C=C3\SC(=O)NC3=O)c2c1,
< 5.00,,O=C1NC(=O)/C(=C/c2cccc(F)c2)S1,
< 5.00,< 50%,O=C1NC(=O)/C(=C/c2c3ccccc3cc3ccccc23)S1,
< 5.00,< 50%,O=C1NC(=O)/C(=C/c2ccco2)S1,
< 5.00,< 50%,O=C1NC(=O)/C(=C/c2ccccc2)S1,

pIC50 [1],inhibition [2],Structure (SMILES),other results
< 5.00,< 50%,O=C1NC(=O)/C(=C/c2ccc3ccccc3c2)S1,
,> 50%,COc1cc(/C=C2\SC(=O)NC2=O)ccc1O,
,,CCc1ccc(CCOc2ccc(CC3SC(=O)NC3=O)cc2)nc1 (stereo not given) [PIOGLITAZONE],Activity [17]: Dose-dependent effect; Activity [16]: Toxic
< 5.00,< 50%,COc1cc(/C=C2\SC(=O)NC2=O)cc2c1OCO2,
5.07,> 50%,CN(C)c1cccc(/C=C2\SC(=O)NC2=O)c1,Papp at 2.5 h [3]: > 3.07 ×10⁻⁶ cm/s; Activity [17]: Dose-dependent effect; Activity [16]: Toxic
< 5.00,< 50%,CN(C)c1ccc(/C=C/C=C2\SC(=O)NC2=O)cc1,
< 5.00,< 50%,Cn1c(/C=C2\SC(=O)NC2=O)nc2ccccc21,
< 5.00,< 50%,O=C1NC(=O)/C(=C/c2ccc(-c3ccccc3)cc2)S1,
5.04,> 50%,CN(C)c1ccccc1/C=C1\SC(=O)NC1=O,Papp at 2.5 h [3]: > 3.07 ×10⁻⁶ cm/s; Activity [17]: Dose-dependent effect; Activity [16]: Toxic
5.04,> 50%,O=C1NC(=O)/C(=C/c2ccc(O)c([N+](=O)[O-])c2)S1,
5.06,> 50%,O=C1NC(=O)/C(=C/c2cccnc2)S1,
5.45,> 50%,COc1ccc2nc(Cl)c(/C=C3\SC(=O)NC3=O)cc2c1,
5.22,> 50%,O=C1NC(=O)/C(=C/c2c(-c3ccccc3)[nH]c3ccccc23)S1,
< 5.00,< 50%,O=C1NC(=O)/C(=C/c2ccccn2)S1,
5.85,> 50%,O=C1NC(=O)/C(=C/c2ccncc2)S1,
< 5.00,< 50%,CN(C)c1ccc(/C=C2\SC(=O)NC2=O)cc1,
< 5.00,< 50%,O=C1NC(=O)/C(=C/C=C/c2ccccc2)S1,
